Assay results reported in ChEMBL document CHEMBL1139834, “Synthesis and structure-activity relationships of new benzodioxinic lactones as potential anticancer drugs” (J Med Chem, 2007).
The source made the active and inactive calls. The calls are words filed in the database; no cut-off is given here.

What was measured:
L1210 [1] = assay: Cell cycle arrest in mouse L1210 cell line by accumulation at G2/M phase at 5 uM after 24 hrs; type: functional
In short: (§1)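 L1210 cells in RPMI 1640 with 2 mM L-glutamine, penicillin, streptomycin and 20% heat-inactivated horse serum, 5% CO2, 37 °C, exposed to several drug concentrations. Cells fixed in 70% ethanol, washed, stained 30 min at room temperature with propidium iodide plus RNAse in PBS, then flow cytometry. Read-out is percentage of cells in each cycle phase after 24 h exposure.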

NCI/ADR-RES = assay: Antitumor activity against human NCI/ADRRES cell line; type: functional
In short: (§2)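 Human tumour cell line panel. GI50 is the concentration giving 50% growth inhibition, averaged over at least two determinations. LC50 is the concentration killing 50% of cells in a […] assay.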

Hs-578T = assay: Antitumor activity against human HS578T cell line; type: functional; in short: as §2
NCI-H460 = assay: Antitumor activity against human NCI-H460 cell line; type: functional; in short: as §2
HCT-116 = assay: Antitumor activity against human HCT116 cell line; type: functional; in short: as §2
HCT-15 = assay: Antitumor activity against human HCT15 cell line; type: functional; in short: as §2
KM12 = assay: Antitumor activity against human KM12 cell line; type: functional; in short: as §2
SF-268 = assay: Antitumor activity against human SF268 cell line; type: functional; in short: as §2
SF-295 = assay: Antitumor activity against human SF295 cell line; type: functional; in short: as §2
SF-539 = assay: Antitumor activity against human SF539 cell line; type: functional; in short: as §2
SNB-75 = assay: Antitumor activity against human SNB75 cell line; type: functional; conditions: read-out: LC50 (the source's name)
In short: (§3)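 Human tumour cell lines from a selected panel. GI50 is the concentration giving 50% growth inhibition, averaged from at least two determinations. LC50 is the concentration killing 50% of cells in a […] assay.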

U-251 = assay: Antitumor activity against human U251 cell line; type: functional; in short: as §3
LOX IMVI = assay: Antitumor activity against human LOX IMVI cell line; type: functional; in short: as §2
Malme-3M = assay: Antitumor activity against human MALME3M cell line; type: functional; in short: as §2
M14 = assay: Antitumor activity against human M14 cell line; type: functional; in short: as §2
SK-MEL-28 = assay: Antitumor activity against human SKMEL28 cell line; type: functional; in short: as §2
SK-MEL-5 = assay: Antitumor activity against human SKMEL5 cell line; type: functional; in short: as §2
UACC-62 = assay: Antitumor activity against human UACC62 cell line; type: functional; in short: as §3
[2] = Antitumor activity against human IGROVI cell line; type: functional; in short: as §2
OVCAR-4 = assay: Antitumor activity against human OVCAR4 cell line; type: functional; in short: as §2
HT-29 = assay: Cytotoxicity against human HT29 cell line; type: cell-based
In short: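 Cells grown at 37 °C under 5% CO2 in medium with 2 mM L-glutamine, penicillin, streptomycin and 20% heat-inactivated horse serum. Drug in DMSO (0.5% final) added to exponentially growing cells seeded at 0.8 × 10^5 cells/mL. Coulter counting in quadruplicate at 48 h (L1210) or 96 h (HT-29). IC50 from probit of % growth inhibition versus log dose; four independent runs in triplicate.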

L1210 [3] = assay: Cell cycle arrest in mouse L1210 cell line by accumulation at 8N phase at 5 uM after 24 hrs; type: functional; in short: as §1
[4] = Effect on DNA sequence recognition assessed by DNase I footprinting assay; type: functional
Homo sapiens = organism: Homo sapiens; assay: Inhibition of topoisomerase 2 assessed by DNA cleavage complex formation assay
In short: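 Cleavage complex formed on pYRG plasmid DNA by human topoisomerase II purified from placenta. Linear DNA product quantified by densitometry relative to ellipticine.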

CCRF-CEM = assay: Antitumor activity against human CCRF-CEM cell line; type: functional; in short: as §2
HL-60 = assay: Antitumor activity against human HL60 cell line; type: functional; in short: as §2
MOLT-4 = assay: Antitumor activity against human MOLT4 cell line; type: functional; in short: as §2
RPMI-8226 = assay: Antitumor activity against human RPMI8226 cell line; type: functional; in short: as §2
SR = assay: Antitumor activity against human SR cell line; type: functional; in short: as §3
EKVX = assay: Antitumor activity against human EKVX cell line; type: functional; in short: as §2
HOP-62 = assay: Antitumor activity against human HOP62 cell line; type: functional; in short: as §2
HOP-92 = assay: Antitumor activity against human HOP92 cell line; type: functional; in short: as §2
NCI-H226 = assay: Antitumor activity against human NCI-H226 cell line; type: functional; in short: as §2
NCI-H23 = assay: Antitumor activity against human NCI-H23 cell line; type: functional; in short: as §2
NCI-H322M = assay: Antitumor activity against human NCI-H322M cell line; type: functional; in short: as §2
A498 = assay: Antitumor activity against human A498 cell line; type: functional; in short: as §2
OVCAR-8 = assay: Antitumor activity against human OVCAR8 cell line; type: functional; in short: as §2
ACHN = assay: Antitumor activity against human ACHN cell line; type: functional; in short: as §2
RXF 393 = assay: Antitumor activity against human RXF393 cell line; type: functional; in short: as §2
SN12C = assay: Antitumor activity against human SN12C cell line; type: functional; in short: as §2
TK-10 = assay: Antitumor activity against human TK10 cell line; type: functional; in short: as §3
PC-3 = assay: Antitumor activity against human PC3 cell line; type: functional; in short: as §2
DU-145 = assay: Antitumor activity against human DU145 cell line; type: functional; in short: as §2
MCF7 = assay: Antitumor activity against human MCF7 cell line; type: functional; in short: as §2
MDA-MB-231 = assay: Antitumor activity against human MDA-MB-231 cell line; type: functional; in short: as §2
MDA-N = assay: Antitumor activity against human MDA-N cell line; type: functional; in short: as §2
BT-549 = assay: Antitumor activity against human BT549 cell line; type: functional; in short: as §2
T47D = assay: Antitumor activity against human T47D cell line; type: functional; in short: as §3
[5] = read-out: LC50 (the source's name)

CCCCc1c2c(c(C)c3c1C(=O)OC3)Oc1ccccc1O2
Activity (L1210 [1]): 67%
GI50 (NCI/ADR-RES): 0.437 µM
CC50 (NCI/ADR-RES; [5]): 100 µM
GI50 (Hs-578T): 0.363 µM
CC50 (Hs-578T; [5]): 100 µM
GI50 (NCI-H460): 0.372 µM
CC50 (NCI-H460; [5]): 100 µM
GI50 (HCT-116): 0.38 µM
CC50 (HCT-116; [5]): 50 µM
GI50 (HCT-15): 0.589 µM
CC50 (HCT-15; [5]): 100 µM
GI50 (KM12): 0.49 µM
CC50 (KM12; [5]): 100 µM
GI50 (SF-268): 0.977 µM
CC50 (SF-268; [5]): 100 µM
GI50 (SF-295): 0.447 µM
CC50 (SF-295; [5]): 100 µM
GI50 (SF-539): 0.339 µM
CC50 (SF-539; [5]): 10 µM
CC50 (SNB-75): 90 µM
GI50 (U-251): 0.525 µM
CC50 (U-251; [5]): 40 µM
GI50 (LOX IMVI): 1.23 µM
CC50 (LOX IMVI; [5]): 100 µM
GI50 (Malme-3M): 0.447 µM
CC50 (Malme-3M; [5]): 100 µM
GI50 (M14): 0.603 µM
CC50 (M14; [5]): 100 µM
GI50 (SK-MEL-28): 39.8 µM
CC50 (SK-MEL-28; [5]): 100 µM
GI50 (SK-MEL-5): 0.427 µM
CC50 (SK-MEL-5; [5]): 100 µM
GI50 (UACC-62): 0.49 µM
CC50 (UACC-62; [5]): 100 µM
GI50 [2]: 0.282 µM
CC50 [2, 5]: 10 µM
GI50 (OVCAR-4): 1.95 µM
CC50 (OVCAR-4; [5]): 100 µM
IC50 (HT-29): 0.58 µM
Activity (L1210 [3]): 67%
Activity [4]: inactive
Activity (Homo sapiens): inactive
GI50 (CCRF-CEM): 0.501 µM
CC50 (CCRF-CEM; [5]): 100 µM
GI50 (HL-60): 0.245 µM
CC50 (HL-60; [5]): 100 µM
GI50 (MOLT-4): 0.447 µM
CC50 (MOLT-4; [5]): 100 µM
GI50 (RPMI-8226): 0.759 µM
CC50 (RPMI-8226; [5]): 100 µM
GI50 (SR): 0.132 µM
CC50 (SR; [5]): 100 µM
GI50 (EKVX): 2.95 µM
CC50 (EKVX; [5]): 100 µM
GI50 (HOP-62): 1.45 µM
CC50 (HOP-62; [5]): 100 µM
GI50 (HOP-92): 5.75 µM
CC50 (HOP-92; [5]): 100 µM
GI50 (NCI-H226): 1.86 µM
CC50 (NCI-H226; [5]): 100 µM
GI50 (NCI-H23): 2.63 µM
CC50 (NCI-H23; [5]): 100 µM
GI50 (NCI-H322M): 0.933 µM
CC50 (NCI-H322M; [5]): 100 µM
GI50 (A498): 0.776 µM
CC50 (A498; [5]): 100 µM
GI50 (OVCAR-8): 3.55 µM
CC50 (OVCAR-8; [5]): 100 µM
GI50 (ACHN): 3.72 µM
CC50 (ACHN; [5]): 100 µM
GI50 (RXF 393): 0.977 µM
CC50 (RXF 393; [5]): 100 µM
GI50 (SN12C): 1.26 µM
CC50 (SN12C; [5]): 100 µM
GI50 (TK-10): 1.51 µM
CC50 (TK-10; [5]): 100 µM
GI50 (PC-3): 0.437 µM
CC50 (PC-3; [5]): 100 µM
GI50 (DU-145): 1.82 µM
CC50 (DU-145; [5]): 100 µM
GI50 (MCF7): 1.23 µM
CC50 (MCF7; [5]): 100 µM
GI50 (MDA-MB-231): 2.34 µM
CC50 (MDA-MB-231; [5]): 100 µM
GI50 (MDA-N): 0.117 µM
CC50 (MDA-N; [5]): 60 µM
GI50 (BT-549): 21.4 µM
CC50 (BT-549; [5]): 100 µM
GI50 (T47D): 6.46 µM
CC50 (T47D; [5]): 100 µM
